Reference: PubChem BioAssay AID463104 (Sanford-Burnham Center for Chemical Genomics, 2010)
About 1,100 (0.33%) of roughly 330,000 compounds were called active. The list comes from a sample in which actives are over-represented; it also holds similar structures and randomly drawn compounds. Values without a mark were called inactive.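 How the source made its calls: active means versus positive control, 20 µM dose yields 30% or more activation; inactive means the rest.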

Assay: activators of adaptive XBP1 UPR arm, primary screen, cell-based, CHO-XBP1 luciferase reporter, luminescence, uHTS (AID 463104);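 further: 100% = tunicamycin at 10 µg/mL and 0% = DMSO only wells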
Details: IRE1-XBP1 UPR activation, at 20 µM, active compounds read high, percent of tunicamycin response, DMSO as zero
Outline: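 Assay system: CHO-XBP1 luciferase reporter cells; Schedule: 6 h treatment, 37 °C; Detection: glow luminescence from Steady-Glo reagent; Benchmarks: high control tunicamycin 10 µg/mL final, low control DMSO vehicle only.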
With `COc1cc(Cn2c(N)c(C(=O)NCc3ccco3)c3nc4ccccc4nc32)cc(OC)c1OC` the activation was 35.8% (active).
For `CCOC(=O)c1c(N)n(Cc2ccccc2)c2nc3ccccc3nc12`, the activation was 2.64%.
Work on `CC(C(=O)Nc1ccc(Cl)cc1Cl)N1CC=C(c2ccccc2)CC1` (stereo not given) yielded an activation of -1.2%.
Compound `COC(=O)C1=C(c2ccccc2)C[C@@H]2CC[C@H]1N2C(=O)NCc1ccco1` has an activation of 1.2%.
Work on `CNC(=O)O/N=C(\N)Cc1csc2ccc(Cl)cc12` yielded an activation of 0.76%.
